# Tests used:
# [1] = system: HSC-2; experiment: Cytotoxicity against human HSC2 cells; type: functional
# Outline: (§1)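 Human oral squamous carcinoma HSC-2 cells and normal human gingival fibroblasts (HGF) were incubated 24 h with compound added in EtOH (final EtOH in medium below 1%). Viable cells were read as A540 against untreated controls. CC50 is reported in mM as the mean of duplicate determinations.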
# [2] = Cytotoxicity against HGF cells; type: cell-based; settings: human; outline: as §1
# [3] = system: HSC-2; experiment: Selectivity ratio CC50 for HGF to CC50 for human HSC-2 cells
SMILES,CC50 [1],CC50 [2],Ratio [3]
CC1(C)C=Cc2c(cc3oc4c(O)cccc4c(=O)c3c2O)O1,480 µM,> 650 µM,>1.4
CC(C)=CCc1c(O)cc2oc3ccc(O)cc3c(=O)c2c1O,> 640 µM,> 640 µM,
COc1cc(-c2coc3cc(O)cc(O)c3c2=O)ccc1O [3'-O-METHYLOROBOL],160 µM,> 670 µM,>4.2
CC1(C)C=Cc2c(cc3occ(-c4ccc(O)cc4)c(=O)c3c2O)O1 [ALPINUMISOFLAVONE],400 µM,> 600 µM,>1.5
C=CC(C)(C)c1c(O)cc2oc3c(O)c(O)cc(CC=C(C)C)c3c(=O)c2c1O [ALVAXANTHONE],22 µM,25 µM,1.1
COc1c2ccoc2cc2oc(=O)ccc12 [BERGAPTEN],720 µM,> 930 µM,>1.3
COc1cc(O)c(C(=O)c2cccc(O)c2CC=C(C)C)c(O)c1 [CUDRANONE],400 µM,> 610 µM,>1.5
CC(C)=CCc1c(O)cccc1C(=O)c1cc2c(cc1O)OC(C)(C)C=C2 [CUDRAPHENONE A],170 µM,430 µM,2.5
CC(C)=CCc1cc(C(=O)c2cccc(O)c2CC=C(C)C)c(O)cc1O [CUDRAPHENONE B],36 µM,90 µM,2.5
CC(C)=CCc1c(O)cccc1C(=O)c1c(O)cc(O)c2c1OC(C)(C)C=C2 [CUDRAPHENONE C],92 µM,190 µM,2.1
CC(C)=CCc1c(O)cccc1C(=O)c1c(O)cc(O)c(CC=C(C)C)c1O [CUDRAPHENONE D],52 µM,190 µM,3.7
CC1Oc2cc3oc4c(O)c5c(cc4c(=O)c3c(O)c2C1(C)C)C=CC(C)(C)O5 (centres undefined) [GERONTOXANTHONE A],> 510 µM,> 510 µM,
C=CC(C)(C)c1c(O)cc2oc3c(O)c4c(cc3c(=O)c2c1O)C=CC(C)(C)O4 [GERONTOXANTHONE B],390 µM,> 510 µM,>1.3
CC(C)=CCc1cc2c(=O)c3c(O)c4c(cc3oc2c(O)c1O)OC(C)C4(C)C (centres undefined) [GERONTOXANTHONE G],> 510 µM,> 510 µM,
CC(C)=CCc1c(O)cc(O)c2c(=O)c3c(CC=C(C)C)c(O)ccc3oc12 [GERONTOXANTHONE H],120 µM,200 µM,1.7
C=CC(C)(C)c1c(O)c(CC=C(C)C)c(O)c2c(=O)c3ccc(O)c(O)c3oc12 [GERONTOXANTHONE I],430 µM,> 510 µM,>1.1
C=CC(C)(C)c1c(O)cc2oc3c(O)c(O)c(CC=C(C)C)cc3c(=O)c2c1O [ISOALVAXANTHONE],35 µM,58 µM,1.6
C=CC(C)(C)c1c2c(c(O)c3c(=O)c4ccc(O)c(O)c4oc13)C=CC(C)(C)O2 [MACLURAXANTHONE],> 510 µM,> 510 µM,
O=C1C[C@@H](c2ccc(O)cc2)Oc2cc(O)cc(O)c21 [NARINGENIN],550 µM,> 740 µM,>1.3
CC(C)=CCc1c(O)cc(O)c2c1OC(c1ccc(O)cc1)CC2=O (centres undefined) [SOPHORAFLAVANONE B],130 µM,190 µM,1.5
CC(C)=CCc1c(O)cc2occ(-c3ccc(O)cc3)c(=O)c2c1O [WIGHTEONE],120 µM,250 µM,2.1
